Experimental data taken from ChEMBL document CHEMBL1649122, “Abc1p is a multidrug efflux transporter that tips the balance in favor of innate azole resistance in Candida krusei” (2009).
≈ marks a conversion by molar mass, not a printed value. Calls of active or inactive are those of the source. The rule behind the calls is not given here.

Tests used:
[1] = target: ATP binding cassette transporter Abc1p (Issatchenkia orientalis) (UniProt Q09GQ4); assay: Inhibition of Candida krusei Abc1g expressed in Saccharomyces cerevisiae isolate ADdelta assessed as reduction of fluconazole MIC at 2.5 ug/ml after 48 hrs by checkerboard susceptibility assay; settings: Pichia kudriavzevii
Summary of the method: (§1)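 Checkerboard liquid microdilution in CSM (pH 7.0). FLC or ITC MICs of AD/CkABC1g or C. krusei B2399 were measured across a range of milbemycin concentrations. Interaction was expressed as fractional inhibitory concentration index (FICI).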

[2] = target: ATP binding cassette transporter Abc1p (Issatchenkia orientalis) (UniProt Q09GQ4); assay: Inhibition of Candida krusei IF011 Abc1p assessed as reduction of itraconazole MIC at 1 ug after 48 hrs by agarose diffusion assay; settings: Pichia kudriavzevii
[3] = target: ATP binding cassette transporter Abc1p (Issatchenkia orientalis) (UniProt Q09GQ4); assay: Inhibition of Candida krusei Abc1p expressed in Saccharomyces cerevisiae isolate AD assessed as reduction of itraconazole MIC at 1 ug after 48 hrs by agarose diffusion assay; settings: Pichia kudriavzevii
[4] = target: ATP binding cassette transporter Abc1p (Issatchenkia orientalis) (UniProt Q09GQ4); assay: Inhibition of Candida krusei B2399 Abc1p assessed as reduction of itraconazole MIC at 2.5 ug/ml after 48 hrs by checkerboard susceptibility assay; settings: Pichia kudriavzevii; summary of the method: as §1
[5] = target: ATP binding cassette transporter Abc1p (Issatchenkia orientalis) (UniProt Q09GQ4); assay: Inhibition of Candida krusei B2399 Abc1p assessed as reduction of fluconazole MIC at 2.5 ug/ml after 48 hrs by checkerboard susceptibility assay; settings: Pichia kudriavzevii; summary of the method: as §1
[6] = target: ATP binding cassette transporter Abc1p (Issatchenkia orientalis) (UniProt Q09GQ4); assay: Inhibition of Candida krusei B2399 Abc1p assessed as reduction of itraconazole MIC at 1 ug after 48 hrs by agarose diffusion assay; settings: Pichia kudriavzevii
[7] = target: ATP binding cassette transporter Abc1p (Issatchenkia orientalis) (UniProt Q09GQ4); assay: Inhibition of Candida krusei Abc1g expressed in Saccharomyces cerevisiae isolate ADdelta assessed as reduction of itraconazole MIC at 2.5 ug/ml after 48 hrs by checkerboard susceptibility assay; settings: Pichia kudriavzevii; summary of the method: as §1
Pichia kudriavzevii [8] = assay: Antimicrobial activity against Candida krusei NZCDC 89.102 after 48 hrs by CLSI method; format: functional
Summary of the method: (§2)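 Azole MICs were determined by the CLSI M27-A2 broth microdilution reference method. They were interpreted against the CLSI breakpoints. Strains were maintained in YPD medium (1% yeast extract, 2% peptone, 2% glucose).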

Pichia kudriavzevii [9] = assay: Antimicrobial activity against Candida krusei NZCDC 89.102 after 48 hrs by liquid microdilution assay; format: functional; settings: NZCDC 89.102, 48 h
Summary of the method: (§3)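 Liquid broth microdilution susceptibility assay in CSM medium at pH 7.0, which was also the medium used for the expression studies. Fungal strains were maintained in YPD. The S. cerevisiae test strains carry C. krusei ABC1 or fungal ERG11 alleles integrated at the chromosomal PDR5 locus.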

Pichia kudriavzevii [10] = assay: Antimicrobial activity against Candida krusei NZCDC 89.221 after 48 hrs by liquid microdilution assay; format: functional; settings: NZCDC 89.221, 48 h; summary of the method: as §3
Saccharomyces cerevisiae [11] = assay: Fold resistant, ratio of MIC for Saccharomyces cerevisiae isolate ADdelta overexpressing Saccharomyces cerevisiae ERG11 to MIC for Saccharomyces cerevisiae isolate ADdelta overexpressing Abc1p; format: functional
Summary of the method: (§4)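 Fold resistance is the ratio of azole MICs between S. cerevisiae overexpressing strains. The MICs were measured by liquid broth microdilution in CSM medium at pH 7.0. The ERG11 or ABC1 constructs are integrated at the PDR5 locus.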

Pichia kudriavzevii [12] = assay: Antimicrobial activity against Candida krusei B2399 after 48 hrs by liquid microdilution assay; format: functional; settings: B2399, 48 h; summary of the method: as §3
Saccharomyces cerevisiae [13] = assay: Antimicrobial activity against Saccharomyces cerevisiae isolate ADdelta overexpressing Candida krusei ERG11g after 48 hrs by liquid microdilution assay; format: functional; summary of the method: as §3
Saccharomyces cerevisiae [14] = assay: Antimicrobial activity against Saccharomyces cerevisiae isolate ADdelta overexpressing Candida albicans ERG11A after 48 hrs by liquid microdilution assay; format: functional; summary of the method: as §3
Saccharomyces cerevisiae [15] = assay: Fold resistant, ratio of MIC for Saccharomyces cerevisiae isolate ADdelta overexpressing Candida albicans ERG11A to MIC for Saccharomyces cerevisiae isolate ADdelta overexpressing Abc1p; format: functional; summary of the method: as §4
Pichia kudriavzevii [16] = assay: Antimicrobial activity against Candida krusei IFO0011 after 48 hrs by liquid microdilution assay; format: functional; settings: IFO0011, 48 h; summary of the method: as §3
Saccharomyces cerevisiae [17] = assay: Antimicrobial activity against Saccharomyces cerevisiae isolate AD overexpressing Candida krusei ERG11C after 48 hrs by liquid microdilution assay; format: functional; summary of the method: as §3
Saccharomyces cerevisiae [18] = assay: Fold resistant, ratio of MIC for Saccharomyces cerevisiae isolate ADdelta overexpressing Candida krusei ERG11C to MIC for Saccharomyces cerevisiae isolate ADdelta overexpressing Abc1p; format: functional; summary of the method: as §4
Pichia kudriavzevii [19] = assay: Antimicrobial activity against Candida krusei NZCDC 89.221 after 48 hrs by CLSI method; format: functional; summary of the method: as §2
Pichia kudriavzevii [20] = assay: Antimicrobial activity against Candida krusei NZCDC 89.021 after 48 hrs by CLSI method; format: functional; settings: NZCDC 89.021, 48 h; summary of the method: as §2
Saccharomyces cerevisiae [21] = assay: Antimicrobial activity against Saccharomyces cerevisiae isolate ADdelta overexpressing Saccharomyces cerevisiae ERG11 after 48 hrs by liquid microdilution assay; format: functional; summary of the method: as §3
Pichia kudriavzevii [22] = assay: Antimicrobial activity against Candida krusei B2399 after 48 hrs by CLSI method; format: functional; settings: B2399, 48 h; summary of the method: as §2
Pichia kudriavzevii [23] = assay: Antimicrobial activity against Candida krusei NZCDC 89.021 after 48 hrs by liquid microdilution assay; format: functional; settings: NZCDC 89.021, 48 h; summary of the method: as §3
[24] = target: ATP binding cassette transporter Abc1p (Issatchenkia orientalis) (UniProt Q09GQ4); assay: Inhibition of Candida krusei ABC1 expressed in Saccharomyces cerevisiae isolate ADdelta at 0.28 nM; settings: Pichia kudriavzevii
Pichia kudriavzevii [25] = assay: Antimicrobial activity against Candida krusei IFO0011 after 48 hrs by CLSI method; format: functional; settings: IFO0011, 48 h; summary of the method: as §2
Pichia kudriavzevii [26] = assay: Antimicrobial activity against Candida krusei NZCDC 90.147 after 48 hrs by liquid microdilution assay; format: functional; settings: NZCDC 90.147, 48 h; summary of the method: as §3
Saccharomyces cerevisiae [27] = assay: Antimicrobial activity against Saccharomyces cerevisiae isolate ADdelta overexpressing Abc1p after 48 hrs by liquid microdilution assay; format: functional; summary of the method: as §3
Pichia kudriavzevii [28] = assay: Antimicrobial activity against Candida krusei NZCDC 90.147 after 48 hrs by CLSI method; format: functional; summary of the method: as §2
Saccharomyces cerevisiae [29] = assay: Fold resistant, ratio of MIC for Saccharomyces cerevisiae isolate ADdelta overexpressing Candida krusei ERG11g to MIC for Saccharomyces cerevisiae isolate ADdelta overexpressing Abc1p; format: functional; summary of the method: as §4
Pichia kudriavzevii [30] = assay: Increase in ERG11 mRNA expression in Candida krusei B2399 at 2 times MIC concentration after 1 hr by hot-phenol extraction based Northern blotting; format: functional, organism-based
Summary of the method: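 Logarithmically grown C. krusei B2399 was exposed to azole for 60 min (2x MIC for VRC, MCZ and ITC; 1x MIC for FLC) alongside an untreated control. Total RNA was extracted with hot phenol, and 10 µg was run on 1.2% denaturing agarose. It was Northern blotted and probed with a radiolabeled ERG11 fragment. ACT1 mRNA served as internal control, with EtBr-stained rRNA showing loading.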

[31] = target: ATP binding cassette transporter Abc1p (Issatchenkia orientalis) (UniProt Q09GQ4); assay: Inhibition of Candida krusei ABC1 expressed in Saccharomyces cerevisiae isolate ADdelta at 0.026 nM; settings: Pichia kudriavzevii
Summary of the method: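 Agarose disk-diffusion test of S. cerevisiae AD overexpressing C. krusei Abc1p, with the parent AD strain as comparison. Cells were pregrown from YPD overnight into CSM to mid-log at 30°C. They were seeded at OD600 0.008 in CSM with 0.6% agarose, overlaid on CSM agar (pH 7.0). Paper disks carrying set nmol amounts of xenobiotic were applied, and plates were incubated at 30°C for 48 h before reading growth inhibition zones.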

[32] = target: ATP binding cassette transporter Abc1p (Issatchenkia orientalis) (UniProt Q09GQ4); assay: Inhibition of Candida krusei ABC1 expressed in Saccharomyces cerevisiae isolate ADdelta at 8 nM; settings: Pichia kudriavzevii

Compound	MIC (Pichia kudriavzevii [8]) [µg/mL]	MIC (Pichia kudriavzevii [9]) [µg/mL]	MIC (Pichia kudriavzevii [10]) [µg/mL]	ratio (Saccharomyces cerevisiae [11])	MIC (Pichia kudriavzevii [12]) [µg/mL]	MIC (Saccharomyces cerevisiae [13]) [µg/mL]	MIC (Saccharomyces cerevisiae [14]) [µg/mL]	ratio (Saccharomyces cerevisiae [15])	MIC (Saccharomyces cerevisiae [17]) [µg/mL]	ratio (Saccharomyces cerevisiae [18])	MIC (Pichia kudriavzevii [19]) [µg/mL]	MIC (Pichia kudriavzevii [20]) [µg/mL]	MIC (Saccharomyces cerevisiae [21]) [µg/mL]	MIC (Pichia kudriavzevii [22]) [µg/mL]	MIC (Pichia kudriavzevii [23]) [µg/mL]	MIC (Pichia kudriavzevii [25]) [µg/mL]	MIC (Saccharomyces cerevisiae [27]) [µg/mL]	MIC (Pichia kudriavzevii [28]) [µg/mL]	ratio (Saccharomyces cerevisiae [29])	also measured
CC1=C[C@H]2C(=O)O[C@H]3C[C@@H](C/C=C(\C)C[C@@H](C)/C=C/C=C(\C)[C@]2(O)[C@H](O)[C@@H]1O)O[C@@]1(CC[C@H](C)[C@@H](C)O1)C3																				Activity [1]: Active; Activity [2]: Active; Activity [3]: Active; Activity [4]: Active; Activity [5]: Active; Activity [6]: Active; Activity [7]: Active
CC(=O)N1CCN(c2ccc(OCC3COC(Cn4ccnc4)(c4ccc(Cl)cc4Cl)O3)cc2)CC1 (stereo unspecified) [KETOCONAZOLE]	0.5 (≈ 0.941 µM)	4 (≈ 7.53 µM)	2 (≈ 3.76 µM)	2	2 (≈ 3.76 µM)	2 (≈ 3.76 µM)	0.125 (≈ 0.235 µM)	4	0.063 (≈ 0.119 µM)	2	0.5 (≈ 0.941 µM)	0.5 (≈ 0.941 µM)	0.063 (≈ 0.119 µM)	0.5 (≈ 0.941 µM)	4 (≈ 7.53 µM)	1 (≈ 1.88 µM)	0.031 (≈ 0.0583 µM)	1 (≈ 1.88 µM)	64	MIC (Pichia kudriavzevii [16]): 2 µg/mL (≈ 3.76 µM); Activity [24]: inactive; MIC (Pichia kudriavzevii [26]): 4 µg/mL (≈ 7.53 µM)
Clc1ccc(COC(Cn2ccnc2)c2ccc(Cl)cc2Cl)c(Cl)c1 (stereo unspecified) [MICONAZOLE]	2 (≈ 4.81 µM)	4 (≈ 9.61 µM)	4 (≈ 9.61 µM)	4	2 (≈ 4.81 µM)	0.5 (≈ 1.2 µM)	0.063 (≈ 0.151 µM)	8	0.125 (≈ 0.3 µM)	16	2 (≈ 4.81 µM)	2 (≈ 4.81 µM)	0.031 (≈ 0.0745 µM)	4 (≈ 9.61 µM)	4 (≈ 9.61 µM)	4 (≈ 9.61 µM)	0.0078 (≈ 0.0187 µM)	4 (≈ 9.61 µM)	64	Activity (Pichia kudriavzevii [30]): Active; Activity [31]: inactive
CO[C@@H]1C[C@@H](C[C@H]2CC[C@H](C)[C@H]([C@@H](C)C(=O)O)O2)O[C@]2(O[C@](C)([C@H]3CC[C@@](C)([C@@H]4O[C@@H]([C@H]5O[C@@](O)(CO)[C@H](C)C[C@@H]5C)C[C@@H]4C)O3)C[C@H]2C)[C@@H]1C																				Activity [32]: Active
